# Test results reported in ChEMBL document CHEMBL1765069, “Decahydroquinoline amides as highly selective CB2 agonists: role of selectivity on in vivo efficacy in a rodent model of analgesia” (Bioorg Med Chem Lett, 2011).
# Values joined by “and” are separate entries in the source; they are usually repeats but may differ in a detail not shown here. Equal entries are not always repeated.
# Columns and labels:
# Cannabinoid receptor 2 [1] = biological target: T1, Cannabinoid receptor 2 (Homo sapiens, UniProt P34972); assay: Agonist activity at human CB2 receptor expressed in CHOK1 cells assessed as inhibition of forskolin-induced cAMP production treated 15 mins before forskolin challenge measured after 1 hr by HTRF assay relative to control; type: functional, cell-based; conditions: CHO-K1
# Outline: (§1)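 CHO-K1 cells (1000 per well) expressing human or rat CB1 or CB2 were preincubated with compound at room temperature for 15 min. Forskolin at EC70 was then added for a further 30 min at room temperature. cAMP was read by HTRF (d2-cAMP plus anti-cAMP-cryptate, final 1 h at room temperature). IC50 and % Emax were reported.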
# Cannabinoid receptor 1 [2] = biological target: T2, Cannabinoid receptor 1 (Homo sapiens, UniProt P21554); assay: Agonist activity at human CB1 receptor expressed in CHOK1 cells assessed as inhibition of forskolin-induced cAMP production treated 15 mins before forskolin challenge measured after 1 hr by HTRF assay relative to control; type: functional, cell-based; conditions: CHO-K1; outline: as §1
# Cannabinoid receptor 2 [3] = biological target: T1, Cannabinoid receptor 2; assay: Agonist activity at human CB2 receptor expressed in CHOK1 cells assessed as inhibition of forskolin-induced cAMP production treated 15 mins before forskolin challenge measured after 1 hr by HTRF assay; type: functional, cell-based, CHO-K1
# Outline: (§2)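 CHO-K1 cells (1000 per well) expressing human or rat CB1 or CB2 were preincubated with compound for 15 min at room temperature. Forskolin was then added at its EC70 for 30 min at room temperature. cAMP was detected by HTRF (d2-cAMP plus anti-cAMP cryptate) after a final 1 h incubation at room temperature. Values are reported as IC50 with % Emax.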
# Cannabinoid receptor 1 [4] = biological target: T2, Cannabinoid receptor 1; assay: Agonist activity at human CB1 receptor expressed in CHOK1 cells assessed as inhibition of forskolin-induced cAMP production treated 15 mins before forskolin challenge measured after 1 hr by HTRF assay; type: functional, cell-based, CHO-K1; outline: as §2
# Rattus norvegicus [5] = assay: Antiinflammatory activity in rat assessed as inhibition of complete Freund's adjuvant-induced paw withdrawal threshold at 30 mg/kg, sc after 60 mins (reference value: 11%); type: functional; conditions: 1 h, route subcutaneous
# Outline: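 Rat complete Freund's adjuvant hyperalgesia model. Compound was given subcutaneously at 10, 30 or 100 mpk. Paw withdrawal threshold was read at the 60 min timepoint and expressed as % reversal.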
# Cannabinoid receptor 2 [6] = biological target: T3, Cannabinoid receptor 2 (Rattus norvegicus, UniProt Q9QZN9); assay: Agonist activity at rat CB2 receptor expressed in CHOK1 cells assessed as inhibition of forskolin-induced cAMP production treated 15 mins before forskolin challenge measured after 1 hr by HTRF assay; type: functional, cell-based, CHO-K1; outline: as §2
# T3 sequence (Q9QZN9 whole entry): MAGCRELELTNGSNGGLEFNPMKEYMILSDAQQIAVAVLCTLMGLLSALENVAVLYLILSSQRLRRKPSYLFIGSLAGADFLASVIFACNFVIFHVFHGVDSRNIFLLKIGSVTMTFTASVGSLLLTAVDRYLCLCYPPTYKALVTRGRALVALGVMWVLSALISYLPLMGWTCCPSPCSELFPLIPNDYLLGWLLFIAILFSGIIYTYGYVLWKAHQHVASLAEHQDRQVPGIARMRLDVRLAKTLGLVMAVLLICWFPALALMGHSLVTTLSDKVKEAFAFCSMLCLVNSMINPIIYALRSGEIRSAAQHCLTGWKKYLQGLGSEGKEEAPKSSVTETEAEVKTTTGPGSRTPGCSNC
# Cannabinoid receptor 1 [7] = biological target: Cannabinoid receptor 1 (Rattus norvegicus, UniProt P20272); assay: Agonist activity at rat CB1 receptor expressed in CHOK1 cells assessed as inhibition of forskolin-induced cAMP production treated 15 mins before forskolin challenge measured after 1 hr by HTRF assay; type: functional, cell-based, CHO-K1; outline: as §2
# Plasma = assay: Drug level in rat complete Freund's adjuvant-induced inflammation model plasma at 30 mg/kg, sc; type: ADME, organism-based; design: dose 30 mg/kg, route subcutaneous; conditions: in vivo, read-out: Drug uptake
# Outline: (§3)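 In the rat CFA hyperalgesia experiments, after 30 mpk subcutaneous dosing, compound levels (nM) were measured in plasma, brain homogenate and cerebrospinal fluid.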
# Brain = assay: Drug level in rat complete Freund's adjuvant-induced inflammation model brain at 30 mg/kg, sc; type: ADME, organism-based; design: dose 30 mg/kg, route subcutaneous; conditions: in vivo, read-out: Drug uptake; outline: as §3
# Cerebrospinal fluid = assay: Drug level in rat complete Freund's adjuvant-induced inflammation model cerebrospinal fluid at 30 mg/kg, sc; type: ADME, organism-based; design: dose 30 mg/kg, route subcutaneous; conditions: in vivo, read-out: Drug uptake; outline: as §3
# [8] = biological target: T4, Cannabinoid receptor 2 (Rattus norvegicus) (UniProt Q9QZN9); assay: Agonist activity at rat CB2 receptor expressed in CHOK1 cells assessed as inhibition of forskolin-induced cAMP production treated 15 mins before forskolin challenge measured after 1 hr by HTRF assay relative to control; type: functional, cell-based; conditions: CHO-K1; outline: as §1
# T4 sequence (whole entry): T3 sequence (Q9QZN9 whole entry)
# [9] = biological target: Cannabinoid receptor 1 (Rattus norvegicus) (UniProt P20272); assay: Agonist activity at rat CB1 receptor expressed in CHOK1 cells assessed as inhibition of forskolin-induced cAMP production treated 15 mins before forskolin challenge measured after 1 hr by HTRF assay relative to control; type: functional, cell-based; conditions: CHO-K1; outline: as §1
# Rattus norvegicus [10] = species on record: Rattus norvegicus
# Homo sapiens = species on record: Homo sapiens; assay: Selectivity ratio of IC50 for human CB1 receptor to IC50 for human CB2 receptor
# [11] = Fraction unbound in rat plasma; type: ADME, cell-free
# [12] = Distribution coefficient, log P of the compound; type: physicochemical; conditions: octanol/water
# Rattus norvegicus [13] = species on record: Rattus norvegicus; assay: animal or person; conditions: sc, 1 h, read-out: INH
# T1 sequence (P34972 whole entry): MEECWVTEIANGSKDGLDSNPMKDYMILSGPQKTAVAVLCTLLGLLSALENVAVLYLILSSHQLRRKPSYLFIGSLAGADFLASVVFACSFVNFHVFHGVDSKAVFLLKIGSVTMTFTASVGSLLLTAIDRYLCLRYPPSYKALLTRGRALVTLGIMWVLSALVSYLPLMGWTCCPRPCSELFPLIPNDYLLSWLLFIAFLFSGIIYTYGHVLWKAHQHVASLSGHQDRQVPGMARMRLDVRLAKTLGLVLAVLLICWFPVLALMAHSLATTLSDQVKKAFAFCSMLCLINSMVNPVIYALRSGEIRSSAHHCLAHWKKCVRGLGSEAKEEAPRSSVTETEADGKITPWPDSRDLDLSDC
# T2 sequence (P21554 whole entry): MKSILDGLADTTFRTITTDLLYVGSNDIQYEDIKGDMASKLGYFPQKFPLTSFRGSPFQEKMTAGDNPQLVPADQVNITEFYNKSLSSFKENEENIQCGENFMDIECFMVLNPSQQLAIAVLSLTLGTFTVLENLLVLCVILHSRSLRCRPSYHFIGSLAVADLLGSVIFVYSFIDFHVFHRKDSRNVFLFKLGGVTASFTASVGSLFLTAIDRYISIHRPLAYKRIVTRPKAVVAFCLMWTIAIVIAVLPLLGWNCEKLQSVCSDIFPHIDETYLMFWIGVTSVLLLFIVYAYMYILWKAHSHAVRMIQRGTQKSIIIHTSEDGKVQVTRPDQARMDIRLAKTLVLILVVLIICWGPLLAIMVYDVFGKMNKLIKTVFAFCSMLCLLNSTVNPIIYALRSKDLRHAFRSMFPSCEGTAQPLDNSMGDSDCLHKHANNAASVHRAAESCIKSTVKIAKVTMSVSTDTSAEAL
# Chain of Cannabinoid receptor 1 (Rattus norvegicus, UniProt P20272) (P20272 whole entry): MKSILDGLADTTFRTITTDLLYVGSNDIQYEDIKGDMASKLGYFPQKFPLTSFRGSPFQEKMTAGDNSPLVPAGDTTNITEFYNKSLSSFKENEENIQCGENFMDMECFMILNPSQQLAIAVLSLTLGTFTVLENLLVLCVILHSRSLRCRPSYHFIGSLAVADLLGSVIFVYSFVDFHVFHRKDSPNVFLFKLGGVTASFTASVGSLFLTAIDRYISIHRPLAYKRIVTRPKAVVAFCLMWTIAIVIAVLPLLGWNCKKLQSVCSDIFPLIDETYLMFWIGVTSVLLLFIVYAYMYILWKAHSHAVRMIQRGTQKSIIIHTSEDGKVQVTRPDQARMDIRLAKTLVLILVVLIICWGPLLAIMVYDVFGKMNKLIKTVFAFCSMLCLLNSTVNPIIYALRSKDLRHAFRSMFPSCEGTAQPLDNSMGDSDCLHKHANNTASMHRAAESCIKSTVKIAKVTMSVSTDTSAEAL
# Chain of Cannabinoid receptor 1 (Rattus norvegicus) (P20272 whole entry): as above
SMILES,Emax (Cannabinoid receptor 2 [1]),Emax (Cannabinoid receptor 1 [2]),IC50 (Cannabinoid receptor 2 [3]) [µM],IC50 (Cannabinoid receptor 1 [4]) [µM],other results
O=C(c1ccc(Cl)cc1)N1CC[C@](O)(c2ccccc2)[C@H]2CCCC[C@H]21,90%,79%,0.00014,0.312,
CN1CCOC[C@H]1C(=O)N1CC[C@@](O)(c2ccccc2)[C@@H]2CCCC[C@@H]21,101%,11%,0.016,> 17,inhibition in vivo at 30 mg/kg (Rattus norvegicus [5]): 3.3%; IC50 (Cannabinoid receptor 2 [6]): 0.081 µM; IC50 (Cannabinoid receptor 1 [7]): > 17 µM; concentration (Plasma): 6.6 µM; concentration (Brain): 9.8 µM; concentration (Cerebrospinal fluid): 1.5 µM; Emax [8]: 98%; Emax [9]: 8%; Papp (Rattus norvegicus [10]): 39 ×10⁻⁶ cm/s
CN1CCC(C(=O)N2CC[C@](O)(c3ccccc3)[C@H]3CCCC[C@@H]32)C1 (stereo partly specified),34%,34%,> 17,> 17,
O=C(C1CN(CC(F)(F)F)CCO1)N1CC[C@@](O)(c2ccccc2)[C@@H]2CCCC[C@@H]21 (mixture of isomers),99%,96%,0.03,4.04,
O=C(c1ccc(Cl)cc1)N1CC[C@](O)(c2ccccc2)[C@H]2CCCC[C@@H]21,90%,72%,0.024,0.963,
O=C(c1cnc2ccccc2c1)N1CC[C@@](O)(c2ccccc2)[C@@H]2CCCC[C@@H]21 (racemic),96%,69%,0.00338,1.53,Ratio IC50 (Homo sapiens): 452
O=C(c1ccc2ncccc2c1)N1CC[C@@](O)(c2ccccc2)[C@@H]2CCCC[C@@H]21 (racemic),87%,95%,0.00053,0.261,Ratio IC50 (Homo sapiens): 492
O=C(c1csc(-c2ccncc2)n1)N1CCC(O)(c2ccccc2)[C@@H]2CCCC[C@@H]21 (stereo partly specified),77% and 89%,10% and 3%,,,
O=C(c1ccc2ccccc2n1)N1CC[C@](O)(c2ccccc2)[C@H]2CCCC[C@H]21,98%,98%,0.00082,0.188,
Cc1ccc(C(=O)N2CC[C@@](O)(c3ccccc3)[C@@H]3CCCC[C@@H]32)cn1 (racemic),,,0.014,> 17,fraction unbound [11]: 0.15; logP [12]: 2.26
COc1ccc2cc([C@H](C)C(=O)O)ccc2c1 [NAPROXEN],,,,,inhibition in vivo at 20 mg/kg (Rattus norvegicus [13]): 23.9%
O=C(c1cnco1)N1CC[C@@](O)(c2ccccc2)[C@@H]2CCCC[C@@H]21 (racemic),98%,50%,0.156,3.44,
O=C(c1ccc2cnccc2n1)N1CC[C@@](O)(c2ccccc2)[C@@H]2CCCC[C@@H]21 (racemic),99%,69%,0.0055,3.44,Ratio IC50 (Homo sapiens): 626
"O=C(c1csc(-c2ccncc2)n1)N1CCC(O)(c2ccccc2)[C@@H]2CCCC[C@@H]21 (single isomer, unassigned; form 3)",97%,51%,,,
